Data set [1] relates to A-431. As to the kind of experiment: cells. The data set is classed as functional, cell-based. Conditions: Homo sapiens, A-431, 72 h.
Data set [2] is described as follows: cells. The data set is classed as functional, cell-based. Conditions: Homo sapiens, BEAS-2B, 72 h.
In data set [3] the target is Epidermal growth factor receptor (Homo sapiens, UniProt P00533, L858R). It is filed as protein assay.
Data set [4] is described as follows: (§1) Stability of the compound in rat plasma assessed as compound remaining at 50 uM at pH 7.4 after 24 hrs by LC-UV analysis. It is filed as ADME, cell-free. Conditions: pH 7.4, read-out: Stability. Summed up:
(§2)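 Rat plasma diluted to 50% (v/v) with 0.1 M PBS pH 7.4 and spiked with compound from a DMSO stock, then incubated 24 h at 37 °C. Two volumes acetonitrile added, centrifuged (4 °C, 14,000 g, 15 min), supernatant run on RP-HPLC with UV at 281 nm; percent remaining, n = 3.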

For data set [5], the system named is A549. As to the kind of experiment: cells. The data set is classed as functional, cell-based. Conditions: Homo sapiens, A549, 72 h.
The test system of data set [6] is NCI-H1975. Kind of data set: Antiproliferative activity against human NCI-H1975 cells harboring EGFR L858R/T790M mutant after 72 hrs by MTT assay. It is filed as functional, cell-based. Conditions: NCI-H1975, 72 h. (Tetrazolium dyes change colour on reduction, which living cells bring about.)
The nature of data set [7]: DTT reactivity assessed as compound remaining at 50 uM after 1 hr at pH 7.4 by LC-UV analysis. The data set is classed as physicochemical. Conditions: read-out: Activity. Summed up: (§3)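 Freshly prepared thiol (DTT, reduced GSH or L-cysteine; 2 mM) added to PBS pH 7.4 containing test compound, incubated 1 h at 37 °C. Remaining parent measured by HPLC-UV (C18, 281 nm); mean ± SD, n = 3.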

Data set [8] can be described thus: GSH reactivity assessed as compound remaining at 50 uM after 1 hr at pH 7.4 by LC-UV analysis. The data set is classed as physicochemical. Conditions: read-out: Activity. Summed up: as §3
Data set [9] can be described thus: L-cysteine reactivity assessed as compound remaining at 50 uM after 1 hr at pH 7.4 by LC-UV analysis. It is filed as physicochemical. Conditions: read-out: Activity. The gist of the method: as §3
Data set [10] addresses Epidermal growth factor receptor (Homo sapiens, UniProt P00533).
Data set [11] in a line: cells. The data set is classed as ADME, cell-based. Conditions: Homo sapiens, 16HBE14o-, 72 h.
The nature of data set [12]: cells. The data set is classed as functional, cell-based. Conditions: Homo sapiens, HCC827, 72 h.
A short description of data set [13]: Chemical stability of the compound in buffer solution assessed as compound remaining at 50 uM at pH 7.4 after 24 hrs by LC-UV analysis. The data set is classed as physicochemical. Conditions: read-out: Stability. The gist of the method: (§4)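 1 mM DMSO stocks diluted to 50 µM final (5% v/v DMSO) in prewarmed 0.01 M PBS pH 7.4 or 0.01 M borate buffer pH 9.0. Incubated at 37 °C for 24 h, mixed with equal volume acetonitrile, analysed by C18 RP-HPLC with UV detection at 281 nm; percent remaining, mean ± SD, n = 3.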

Data set [14] deals with Epidermal growth factor receptor (Homo sapiens, UniProt P00533, L858R/T790M). The data set is classed as protein assay.
Sequence of Epidermal growth factor receptor (Homo sapiens, UniProt P00533, L858R/T790M) (P00533 25-1210 T790M/L858R limits assumed): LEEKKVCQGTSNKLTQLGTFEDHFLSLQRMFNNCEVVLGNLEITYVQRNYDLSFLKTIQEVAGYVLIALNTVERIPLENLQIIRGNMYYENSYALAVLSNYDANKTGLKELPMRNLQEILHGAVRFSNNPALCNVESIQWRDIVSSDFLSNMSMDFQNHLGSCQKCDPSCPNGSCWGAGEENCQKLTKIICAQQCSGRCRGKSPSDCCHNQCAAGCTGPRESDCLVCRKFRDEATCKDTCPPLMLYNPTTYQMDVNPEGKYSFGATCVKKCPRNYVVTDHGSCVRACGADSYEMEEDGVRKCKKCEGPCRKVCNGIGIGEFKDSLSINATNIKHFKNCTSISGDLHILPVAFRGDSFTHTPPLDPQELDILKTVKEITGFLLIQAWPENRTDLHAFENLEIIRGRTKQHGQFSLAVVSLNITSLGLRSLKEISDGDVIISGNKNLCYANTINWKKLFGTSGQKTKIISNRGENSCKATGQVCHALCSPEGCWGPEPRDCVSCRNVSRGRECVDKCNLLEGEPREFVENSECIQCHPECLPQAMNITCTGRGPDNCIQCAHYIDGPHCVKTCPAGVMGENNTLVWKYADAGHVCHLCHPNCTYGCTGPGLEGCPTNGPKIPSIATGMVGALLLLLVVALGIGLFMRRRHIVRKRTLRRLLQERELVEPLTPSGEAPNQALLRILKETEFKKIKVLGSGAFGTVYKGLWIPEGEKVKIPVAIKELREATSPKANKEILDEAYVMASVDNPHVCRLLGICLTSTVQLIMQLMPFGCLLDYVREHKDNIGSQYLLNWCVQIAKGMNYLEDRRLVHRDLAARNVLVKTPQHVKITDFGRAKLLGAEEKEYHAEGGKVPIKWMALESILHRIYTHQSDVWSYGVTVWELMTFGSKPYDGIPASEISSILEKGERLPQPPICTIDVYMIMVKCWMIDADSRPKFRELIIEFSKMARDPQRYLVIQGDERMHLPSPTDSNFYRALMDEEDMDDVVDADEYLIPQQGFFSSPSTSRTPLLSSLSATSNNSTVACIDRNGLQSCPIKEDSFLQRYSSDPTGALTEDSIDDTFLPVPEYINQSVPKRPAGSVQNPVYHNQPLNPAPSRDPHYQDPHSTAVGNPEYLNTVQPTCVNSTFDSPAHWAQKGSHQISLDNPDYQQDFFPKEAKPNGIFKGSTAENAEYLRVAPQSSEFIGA
Data set [15] in a line: Chemical stability of the compound in buffer solution assessed as compound remaining at 50 uM at pH 9 after 24 hrs by LC-UV analysis. It is filed as physicochemical. The gist of the method:
as §4

Data set [16] deals with RAC-alpha serine/threonine-protein kinase (Homo sapiens) (UniProt P31749). As to the kind of experiment: Inhibition of Akt phosphorylation in human H1975 cells harboring EGFR L858R/T790M mutant at 1 uM by Western blotting analysis. It is filed as cell-based. The gist of the method: (§5)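 Lysates (50 µg/lane) separated on 7.5% SDS-PAGE and blotted to nitrocellulose. Probed for total and phospho-EGFR (Tyr1068), Akt (Ser473) and ERK (Thr202/Tyr204) plus β-actin; HRP secondaries with ECL detection.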
On the technique in general: In western blotting, separated proteins are transferred to a membrane and probed.

Data set [17] has as its system NCI-H1975. As to the kind of experiment: Induction of NO production in human NCI-H1975 cells harboring EGFR L858R/T790M mutant at 100 uM incubated for 150 mins. It is filed as functional, cell-based. Summed up: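 H1975 or 16HBE cells (1 × 10⁶/well) exposed to 100 µM compound for 150 min, then harvested and lysed. Lysates mixed with Griess reagent for 10 min and absorbance read at 540 nm. Nitrite quantified against a […] standard curve, with diluent-treated cells as background.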

The test system of data set [18] is Plasma. Described as §1. Conditions: pH 7.4, 24 h, 50 µM, BLD = below limit of detection. The data set is classed as ADME, cell-free. The gist of the method:
as §2

In data set [19] the test system is Epidermal growth factor receptor (Homo sapiens), P00533 [L858R,T790M]. Kind of data set: Inhibition of EGFR phosphorylation in human H1975 cells harboring EGFR L858R/T790M mutant at 0.1 uM by Western blotting analysis. It is filed as cell-based. Summed up:
as §5

The test system is the same in data set [20]. As to the kind of experiment: Inhibition of EGFR phosphorylation in human H1975 cells harboring EGFR L858R/T790M mutant by Western blotting analysis. It is filed as cell-based. The gist of the method:
as §5

The test system is the same in data set [21]. Conditions: H1975, at 1 µM.
For data set [22], the system named is HCC827. Kind of data set: Antiproliferative activity against gefitinib-sensitive human HCC827 cells bearing EGFR del E746_A750 mutant at 5 uM after 72 hrs by MTT assay in presence of 1 to 20 uM haemoglobin NO scavenger. It is filed as functional, cell-based. Conditions: in the assay text read “24 hrs” for “72 hrs”. The gist of the method: (§6)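 Cells pretreated 1 h with hemoglobin (0, 1, 5, 10 or 20 µM) as NO scavenger, then exposed to 5 µM test compound for 24 h; growth read by MTT assay.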

For data set [23], the system named is H1975. Conditions: Homo sapiens, at 1 µM.
Data set [24] concerns NCI-H1975. As to the kind of experiment: Antiproliferative activity against human NCI-H1975 cells harboring EGFR L858R/T790M mutant at 5 uM after 72 hrs by MTT assay in presence of 1 to 20 uM haemoglobin NO scavenger. It is filed as functional, cell-based. Conditions: in the assay text read “24 hrs” for “72 hrs”. The gist of the method:
as §6

The source made the active and inactive calls. The calls are words filed in the database; no cut-off is given here.

Sequence of Epidermal growth factor receptor (Homo sapiens, UniProt P00533, L858R) (P00533 25-1210 L858R limits assumed): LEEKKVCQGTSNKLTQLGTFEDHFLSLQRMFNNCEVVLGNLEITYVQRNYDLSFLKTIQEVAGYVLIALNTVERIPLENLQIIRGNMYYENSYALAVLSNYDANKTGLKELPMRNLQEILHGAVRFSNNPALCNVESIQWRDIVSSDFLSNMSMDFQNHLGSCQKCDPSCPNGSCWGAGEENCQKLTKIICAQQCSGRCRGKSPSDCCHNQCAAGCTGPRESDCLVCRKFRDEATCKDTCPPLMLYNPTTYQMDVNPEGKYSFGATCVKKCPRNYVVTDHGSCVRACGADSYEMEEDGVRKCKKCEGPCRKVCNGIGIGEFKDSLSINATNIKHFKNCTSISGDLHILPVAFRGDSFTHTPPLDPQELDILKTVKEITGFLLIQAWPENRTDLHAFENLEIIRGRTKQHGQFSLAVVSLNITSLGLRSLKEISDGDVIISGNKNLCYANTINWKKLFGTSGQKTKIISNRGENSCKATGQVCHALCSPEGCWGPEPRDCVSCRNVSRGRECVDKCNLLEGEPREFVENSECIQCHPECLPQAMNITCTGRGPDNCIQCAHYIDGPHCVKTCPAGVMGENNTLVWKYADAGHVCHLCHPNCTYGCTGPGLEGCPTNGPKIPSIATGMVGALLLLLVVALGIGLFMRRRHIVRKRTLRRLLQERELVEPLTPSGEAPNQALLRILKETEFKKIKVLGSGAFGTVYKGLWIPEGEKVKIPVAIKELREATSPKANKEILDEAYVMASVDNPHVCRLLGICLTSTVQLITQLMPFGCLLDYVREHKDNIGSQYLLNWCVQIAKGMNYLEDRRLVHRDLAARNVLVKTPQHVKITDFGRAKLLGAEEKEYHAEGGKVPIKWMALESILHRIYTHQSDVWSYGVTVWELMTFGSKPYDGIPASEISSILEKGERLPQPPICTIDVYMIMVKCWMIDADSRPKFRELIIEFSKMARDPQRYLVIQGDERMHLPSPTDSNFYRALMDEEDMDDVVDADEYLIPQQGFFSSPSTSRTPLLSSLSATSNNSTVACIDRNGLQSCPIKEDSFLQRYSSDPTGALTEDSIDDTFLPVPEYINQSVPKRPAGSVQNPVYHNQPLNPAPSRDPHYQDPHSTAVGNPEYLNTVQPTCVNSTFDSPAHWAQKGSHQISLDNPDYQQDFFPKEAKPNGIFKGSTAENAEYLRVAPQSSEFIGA
Sequence of Epidermal growth factor receptor (Homo sapiens, UniProt P00533) (P00533 whole entry): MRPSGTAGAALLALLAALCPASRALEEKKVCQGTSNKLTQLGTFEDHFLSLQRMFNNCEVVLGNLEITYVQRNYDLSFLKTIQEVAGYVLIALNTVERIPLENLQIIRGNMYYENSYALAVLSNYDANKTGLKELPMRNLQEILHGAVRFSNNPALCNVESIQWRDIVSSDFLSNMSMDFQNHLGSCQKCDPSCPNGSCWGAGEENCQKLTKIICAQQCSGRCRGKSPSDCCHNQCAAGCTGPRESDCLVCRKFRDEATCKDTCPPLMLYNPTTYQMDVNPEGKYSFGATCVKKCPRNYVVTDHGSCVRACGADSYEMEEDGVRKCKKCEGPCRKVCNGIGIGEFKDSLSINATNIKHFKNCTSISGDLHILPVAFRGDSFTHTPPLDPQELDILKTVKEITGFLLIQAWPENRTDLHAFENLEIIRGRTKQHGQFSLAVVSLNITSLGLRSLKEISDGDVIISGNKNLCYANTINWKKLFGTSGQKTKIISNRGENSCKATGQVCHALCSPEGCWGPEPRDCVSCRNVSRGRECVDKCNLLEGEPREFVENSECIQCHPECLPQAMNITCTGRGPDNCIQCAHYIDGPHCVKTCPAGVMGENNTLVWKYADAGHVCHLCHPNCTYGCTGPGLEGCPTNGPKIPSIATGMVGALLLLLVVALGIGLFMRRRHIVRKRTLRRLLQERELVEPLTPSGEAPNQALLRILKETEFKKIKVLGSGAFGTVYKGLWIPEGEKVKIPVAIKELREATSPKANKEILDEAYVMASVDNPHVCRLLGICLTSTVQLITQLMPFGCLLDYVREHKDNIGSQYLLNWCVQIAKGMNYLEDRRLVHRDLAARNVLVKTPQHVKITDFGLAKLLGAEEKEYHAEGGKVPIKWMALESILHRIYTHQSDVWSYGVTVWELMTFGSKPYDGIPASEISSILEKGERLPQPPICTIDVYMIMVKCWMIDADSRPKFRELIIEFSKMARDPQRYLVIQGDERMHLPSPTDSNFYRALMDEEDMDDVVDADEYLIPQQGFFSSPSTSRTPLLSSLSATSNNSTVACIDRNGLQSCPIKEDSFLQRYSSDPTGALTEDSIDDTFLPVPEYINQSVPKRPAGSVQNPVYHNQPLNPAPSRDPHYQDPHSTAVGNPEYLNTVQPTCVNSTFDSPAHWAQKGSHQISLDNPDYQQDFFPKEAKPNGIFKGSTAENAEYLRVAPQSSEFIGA
Sequence of Epidermal growth factor receptor (Homo sapiens), P00533 [L858R,T790M] (P00533 whole entry T790M/L858R, looked up): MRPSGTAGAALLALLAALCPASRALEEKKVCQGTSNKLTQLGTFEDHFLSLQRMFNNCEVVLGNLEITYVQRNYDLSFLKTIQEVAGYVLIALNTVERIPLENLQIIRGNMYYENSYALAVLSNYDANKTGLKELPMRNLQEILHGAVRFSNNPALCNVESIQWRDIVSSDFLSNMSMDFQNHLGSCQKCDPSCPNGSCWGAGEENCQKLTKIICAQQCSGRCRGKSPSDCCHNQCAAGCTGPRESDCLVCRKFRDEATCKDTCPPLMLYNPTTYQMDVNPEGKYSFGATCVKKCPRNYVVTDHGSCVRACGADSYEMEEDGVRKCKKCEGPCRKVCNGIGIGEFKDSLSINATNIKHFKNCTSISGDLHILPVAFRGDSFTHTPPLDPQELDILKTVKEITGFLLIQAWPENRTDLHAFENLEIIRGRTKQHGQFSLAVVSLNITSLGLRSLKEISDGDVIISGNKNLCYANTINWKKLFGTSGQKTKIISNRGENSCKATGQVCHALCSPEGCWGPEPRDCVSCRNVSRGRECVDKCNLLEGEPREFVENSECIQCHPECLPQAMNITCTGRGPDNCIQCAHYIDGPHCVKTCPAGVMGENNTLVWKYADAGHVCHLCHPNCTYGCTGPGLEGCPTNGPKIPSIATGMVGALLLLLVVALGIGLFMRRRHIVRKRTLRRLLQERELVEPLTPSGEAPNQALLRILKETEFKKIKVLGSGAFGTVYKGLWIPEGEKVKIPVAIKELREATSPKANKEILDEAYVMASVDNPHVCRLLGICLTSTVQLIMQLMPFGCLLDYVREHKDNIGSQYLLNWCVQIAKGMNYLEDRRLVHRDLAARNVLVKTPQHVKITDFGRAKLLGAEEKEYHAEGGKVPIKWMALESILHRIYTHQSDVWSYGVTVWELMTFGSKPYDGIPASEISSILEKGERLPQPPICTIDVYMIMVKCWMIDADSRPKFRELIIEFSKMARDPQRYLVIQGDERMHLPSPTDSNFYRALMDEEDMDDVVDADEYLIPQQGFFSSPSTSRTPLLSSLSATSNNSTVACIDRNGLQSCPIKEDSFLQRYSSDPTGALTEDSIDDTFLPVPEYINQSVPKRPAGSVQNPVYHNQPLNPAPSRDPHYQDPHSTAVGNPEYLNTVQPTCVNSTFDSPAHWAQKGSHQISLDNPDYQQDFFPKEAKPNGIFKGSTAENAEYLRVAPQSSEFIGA

For the molecule `COc1cc(N2CCN(C)CC2)ccc1Nc1ncc(Cl)c(Oc2cccc(NC(=O)CCN3CCN(CCO)CC3)c2)n1`, the IC50 in data set [1] came out at 632 nM; in data set [2], 1660 nM; in data set [3], 5870 nM; in data set [5], 2820 nM; in [6] it was 931 nM; in data set [10], 2390 nM. Also, the results for the IC50 in data set [11], in data set [12] and in data set [14] were 2060 nM, 799 nM and 2420 nM, respectively. The remaining at 24 h, 50 µM in [4] came out at 105%; in data set [13], 99.5%; in data set [15] (buffer solution, pH 9, read-out: Stability), 81.4%. Besides, the figures for the remaining at 1 h, 50 µM in data set [7], in data set [8] and in [9] were 101%, 100% and 101%, respectively.

With `COc1cc2ncnc(Nc3ccc(F)c(Cl)c3)c2cc1OCCCN1CCOCC1`, the inhibition entry in data set [16] is “inactive”. Also, in [17], the result was Active.

With `C=CC(=O)Nc1cccc(Oc2nc(Nc3ccc(N4CCN(C)CC4)cc3OC)ncc2Cl)c1`, the Stability result in [18] is on record as “BLD”; in data set [15] (buffer, pH 9, 24 h, 50 µM, BLD = below limit of detection), “BLD”. In addition, the values for the IC50 in [6] and in [12] were 46 nM and 8 nM, respectively. The remaining at 1 h, 50 µM amounted to 11.3% in [7], 73.5% in data set [8] and 12.2% in data set [9]. Also, the remaining at 24 h, 50 µM in data set [13] worked out at 101%.

Take `COc1cc(N2CCN(C)CC2)ccc1Nc1ncc(Cl)c(Oc2cccc(NC(=O)CCN3CCOCC3)c2)n1`: the IC50 in data set [1] is 3910 nM; in data set [2] it was 2270 nM; in data set [3] it was over 10000 nM; in data set [5] it was 2620 nM; in data set [6] it was 1020 nM; in [10] it was over 10000 nM. In addition, the IC50 was 3600 nM in data set [11], 899 nM in data set [12] and over 10000 nM in [14].

Turning to `COc1cc(N2CCN(C)CC2)ccc1Nc1ncc(Cl)c(Oc2cccc(NC(=O)CCN3CCCCC3)c2)n1`, the IC50 is 410 nM in data set [1]; 365 nM in data set [2]; 4530 nM in data set [3]; 1120 nM in data set [5]; 178 nM in data set [6]; 10000 nM in [10]. Further, the IC50 in data set [11] is 970 nM; in data set [12] it was 337 nM; in [14], 2180 nM.

Consider `COc1cc(N2CCN(C)CC2)ccc1Nc1ncc(Cl)c(Oc2cccc(NC(=O)CCN3CCN(C)CC3)c2)n1`, for which the IC50 in data set [1] was found to be 548 nM; in [2] it was 412 nM; in data set [3], 10000 nM; in data set [5] it was 1030 nM; in data set [6], 1040 nM; in [10], 7440 nM. Moreover, the IC50 in data set [11] came out at 1750 nM; in [12] it was 1500 nM; in data set [14], 4710 nM.

As for `CCOC(=O)N1CCN(CCC(=O)Nc2cccc(Oc3nc(Nc4ccc(N5CCN(C)CC5)cc4OC)ncc3Cl)c2)CC1`, the IC50 in [1] amounted to 4530 nM; in [2] it was 5780 nM; in data set [3] it was 2380 nM; in data set [5], 5280 nM; in data set [6], 1600 nM; in data set [10], 698 nM. The IC50 in data set [11] turned out to be 3700 nM; in [12], 883 nM; in [14] it was 537 nM.

As for `COc1cc(N2CCN(C)CC2)ccc1Nc1ncc(Cl)c(Oc2cccc(NC(=O)CCN3CCCC3)c2)n1`, the IC50 was 804 nM in data set [1]; 1890 nM in [2]; 427 nM in data set [3]; 1210 nM in data set [5]; 268 nM in data set [6]; 525 nM in [10]. The results for the IC50 in data set [11], in [12] and in [14] were 1130 nM, 210 nM and 88 nM, respectively.

On to `COc1cc(N2CCN(C)CC2)ccc1Nc1ncc(Cl)c(Oc2cccc(NC(=O)CCN3CCN(CCOc4no[n+]([O-])c4S(=O)(=O)c4ccccc4)CC3)c2)n1`, for which the IC50 was 4470 nM in data set [1]; 3370 nM in data set [2]; 262 nM in data set [3]; 8250 nM in data set [5]; 108 nM in data set [6]; 201 nM in [10]. The 50% inhibitory concentration (IC50) in data set [11] came out at 2880 nM; in data set [12] it was 130 nM; in data set [14] it was 263 nM. The inhibition entry in data set [19], in [21], in [23] and in [16] was “Active” each time. In addition, the inhibition entry in [20] was “Dose-dependent effect”. For the same molecule, the inhibition entry in data set [22] and in data set [24] was “inactive” each time. Also, in [17], the outcome was Active.

Consider `CCN(CC)CCC(=O)Nc1cccc(Oc2nc(Nc3ccc(N4CCN(C)CC4)cc3OC)ncc2Cl)c1`, for which the IC50 was 291 nM in [1]; 433 nM in data set [2]; 818 nM in data set [3]; 1000 nM in data set [5]; 166 nM in data set [6]; 877 nM in data set [10]. Further, the values for the IC50 in data set [11], in data set [12] and in [14] were 620 nM, 249 nM and 181 nM, respectively.

As to `COc1cc(N2CCN(C)CC2)ccc1Nc1ncc(Cl)c(Oc2cccc(NC(=O)CCN(C)C)c2)n1`, the IC50 in data set [1] turned out to be 545 nM; in [2] it was 615 nM; in [3], 804 nM; in data set [5], 923 nM; in data set [6] it was 156 nM; in [10], 638 nM. Moreover, the IC50 in data set [11] amounted to 1140 nM; in data set [12], 266 nM; in data set [14] it was 184 nM.

For orientation: IC50 means the concentration that gives 50% inhibition. Read a high IC50 as lower potency.

These data come from ChEMBL document CHEMBL3232794, “Synthesis and evaluation of 2-anilinopyrimidines bearing 3-aminopropamides as potential epidermal growth factor receptor inhibitors” (Eur J Med Chem, 2014).
